KCNK3 inh: human KCNK3 channel inhibitors, primary screen, CHO cells, FluxOR thallium flux, B-score | Potassium channel subfamily K member 3 (Homo sapiens), O14649 | FluxOR fluorescence; stronger effect = lower value | 0.84% of 340,000 active | AID 602410, 2012 | B-score at 10 µM;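 active = B-score under library mean minus 4 SD, starting fluorescence ratio at most library mean plus 5 SD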;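 note: more negative B-score means stronger inhibition of thallium flux through KCNK3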
KCNQ1 act: potentiators or activators of KCNQ1 channel, primary screen, cell-based, thallium flux, high-throughput | Potassium voltage-gated channel subfamily KQT member 1 (Homo sapiens), P51787 | CHO-K1 KCNQ1, thallium flux FluxOR fluorescence; stronger effect = higher value | B-score at 10 µM | 0.35% of 310,000 active;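 active = fluorescence ratio B-score, a plate-corrected score, at least three library SD, with initial intensity B-score within 5 SD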
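assay system = CHO-K1 cells stably expressing KCNQ1 | medium = assay buffer, equal DMSO in all wells | timing = 37 °C overnight plating, 90-min dark dye load, 20-min compound pretreatment | measured by = kinetic FluxOR thallium fluorescence, 10-s 1-Hz baseline, 110-s post-stimulus read | measure = fluorescence change relative to baseline, converted to B score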
hERG protect: hERG rescue from dofetilide block, primary screen, cell-based, CHO-hERG, FluxOR thallium flux, dofetilide IC70; 0.51% of 310,000 active; activation (rescue from dofetilide block), less the hit threshold, % at 10 µM; dofetilide IC70 present; Voltage-gated inwardly rectifying potassium channel KCNH2 (Homo sapiens), Q12809;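 active = activation above the mean of controls blocked by dofetilide plus 5 SD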;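 note: thallium influx through hERG after potassium depolarization seen as dye fluorescence rise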
KCNK9 block: KCNK9 potassium channel inhibitors, primary screen, HEK293 cells, thallium flux | Potassium channel subfamily K member 9 (Homo sapiens), Q9NPC2 | FluxOR thallium flux fluorescence; stronger effect = lower value | B-score at 10 µM | 1.2% of 310,000 active;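 active = ratio B-score over 3 SD below the library mean, with starting fluorescence within 5 SD of its mean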;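 note: negative B-score means less thallium flux so channel inhibition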
KCNQ1 block: inhibitors of human KCNQ1 channel, primary screen, cell-based, thallium flux, high-throughput. CHO-K1 KCNQ1, FluxOR thallium flux fluorescence; stronger effect = higher value. B-score at 10 µM. Potassium voltage-gated channel subfamily KQT member 1 (Homo sapiens), P51787. 1.3% of 310,000 active;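 active = compounds whose thallium flux B-score, printed positive for inhibition, exceeds three library SD while starting fluorescence stays within three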;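 note: channel opened by potassium depolarization with thallium stimulus after 20 min compound exposure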
Kir21 block: inhibitors of mouse Kir2.1 inward-rectifier potassium channel; B-score at 10 µM; HEK293-Kir2.1, FluxOR thallium flux fluorescence; stronger effect = lower value; 0.85% of 310,000 active; AID 1672, 2009; Inward rectifier potassium channel 2 (Mus musculus), P35561;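 active = fluorescence ratio B-score at or below minus 3 SD of library scores, with starting-brightness B-score within 2 SD, cut at about -4.2 in these data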;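 note: channel flux triggered by added potassium and thallium sulfate stimulus; B-score of peak minus minimum fluorescence over baseline after thallium stimulus; more negative B-score means stronger Kir2.1 block with less thallium influx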
Numbers stand for hits; – = inactive; · = no result shown. This is a sample that favours compounds with a hit; in the whole collection about 3.7% have one here.

SMILES	KCNK3 inh	KCNQ1 act	hERG protect	KCNK9 block	KCNQ1 block	Kir21 block
O=c1c2cn[nH]c2[nH]c(=S)n1-c1cccc(Cl)c1	–	–	–	–	–	–
Cc1ccc(S(=O)(=O)N2CCCC(CCC(=O)NCc3ccccc3F)C2)s1 (centres undefined)	–	–	–	-7.98	–	–
CS(=O)(=O)c1ccc(C(=O)OCc2nnc(-c3ccccc3)o2)cc1[N+](=O)[O-]	–	21	–	–	–	–
CC(NCCC(c1ccccc1)c1ccccc1)c1ccccc1 (centres undefined)	–	–	–	–	–	-6.4
CC1(C)CC(=O)C2=C(C1)N(c1cccc(Cl)c1)C(=O)NC2(C(F)(F)F)C(F)(F)F	–	–	–	–	–	–
COc1ccc(CN2CCN(C3CCSCC3)CC2CCO)c(C)c1C (centres undefined)	–	–	–	–	–	–
CS(=O)(=O)c1nc(-c2cccs2)cc(C(F)(F)F)n1	·	–	–	–	–	-6
Nc1ccc(C(=O)N2CCN(S(=O)(=O)c3ccc(Cl)s3)CC2)cc1[N+](=O)[O-]	–	–	–	–	–	–
CNC(=O)c1c(NC(=O)CCS(=O)(=O)c2ccc(C)cc2)sc2c1CCN(C(=O)OC)C2	–	–	–	–	–	–
CCCC(C)NCC(=O)Nc1ccccc1-c1ccccc1 (centres undefined)	–	–	–	–	–	-4.5
CC(C)S(=O)(=O)C1=NSC2=NC(=O)/C(=C\c3ccc(-c4cccc(C(=O)O)c4)o3)C(=N)N21	–	·	·	·	·	·
O=C(O)/C=C/c1cn(-c2ccccc2)nc1-c1ccc(-c2ccc([N+](=O)[O-])cc2)o1	–	–	11	–	–	–
O=C(CCc1nnc2ccc(N3CCOCC3)nn12)Nc1ccc(F)cc1F	–	–	–	–	–	–
CCCCN(CCCC)CC(O)CN(c1cc([N+](=O)[O-])ccc1OC)S(=O)(=O)c1ccccc1 (centres undefined)	–	–	–	–	–	–
COc1ccc(NC(=O)N2CCC(n3nnc4cc(C)ccc43)CC2)cc1	–	–	–	–	–	–
N#C/C(=C/c1ccc(Sc2nc3ccccc3[nH]2)o1)c1cccc(Br)c1	-10	–	–	–	–	–
CN(C(=O)CCc1nc2ccccc2c(=O)[nH]1)C1CCS(=O)(=O)C1 (centres undefined)	–	·	·	·	·	·
Cc1ccc(C(=O)Oc2ccc(Br)cc2C(=S)N2CCOCC2)cc1	–	–	–	–	–	–
COc1cc(/C=N/Nc2nc(N3CCCC3)nc(N3CCCC3)n2)ccc1OCc1ccccc1F	–	–	11	–	–	–
O=C(Cc1ccc(Br)cc1)N1CCOCC1	–	–	–	–	–	–
COc1ccc(CNCCc2ccc(Cl)cc2)cc1OCc1ccccc1	-9.5	–	–	–	10	-6.4
CCOc1cc(CNc2ccccc2)cc(Br)c1OCc1ccccc1F	–	–	–	-7.6	–	–
Cc1cc(N2CCN(c3cccc(C)c3C)CC2)nc(-c2ccccc2)n1	–	–	–	-6.6	–	–
O=C(NN1C(=O)/C(=C/c2ccc(O)cc2)SC1=S)c1cccc(O)c1	–	–	–	-9.1	8	–
CC(=O)C1=C(C)N(Cc2ccccc2)C(=O)N[C@H]1c1ccco1	–	–	–	–	–	–
SMILES	KCNK3 inh	KCNQ1 act	hERG protect	KCNK9 block	KCNQ1 block	Kir21 block
Cc1cc(F)ccc1NC(=O)C1CSC2(C)CCC(=O)N12 (centres undefined)	–	–	–	–	–	–
N#Cc1c(NC(=O)/C=C/C(=O)O)sc2c1CCN(Cc1ccccc1)C2	–	–	–	–	6	–
COc1ccc(C2N=C(c3ccccc3)C(C)(C)N2O)cc1 (centres undefined)	–	–	5.9	–	–	–
COC(=O)[C@H](Cc1ccccc1)NC(=O)C1(OC(C)=O)CC(OC(C)=O)C(OC(C)=O)C(OC(C)=O)C1 (some centres undefined)	–	–	–	–	–	–
CCN(C(=O)c1ccccc1)c1ccc([N+](=O)[O-])cc1	–	–	–	–	–	–
O=C(Nc1ccccc1)OCCCCCOC(=O)Nc1ccccc1	–	–	7.7	–	–	–
CCCCn1nnnc1SCC(=O)c1cc(Cl)ccc1OC	–	–	–	–	–	–
CC(C)(C)NC(=O)C(=O)NNC(=O)COc1ccc(Br)cc1	–	8	5.1	–	–	–
COc1ccc(-c2c(-c3ccsc3)oc3ccc(N4CCOCC4)cc23)cn1	–	–	–	-7.9	–	–
CC(C)(C)c1cnnn1-c1ccc(C(=O)CCl)cc1	–	–	–	–	–	-6.5
O=c1[nH]c(SCc2nc3ccccc3c(=O)n2-c2ccccc2C(F)(F)F)nc2ccccc12	–	–	–	-6.6	–	–
CCN1C(=O)/C(=C/N(C(C)=O)c2ccccc2)N(c2ccccc2)C1=S	–	–	–	–	–	-4.5
COc1ccc(C2C(C(=O)c3cccs3)=C(O)C(=O)N2c2nnc(C)s2)cc1OC (centres undefined)	–	–	–	–	11	–
COc1ccc(C(C(=O)Nc2ccc(C(C)C)cc2)N(Cc2ccco2)C(=O)CC2NC(=O)NC2=O)cc1 (centres undefined)	–	–	–	–	6	–
O=C(Cc1cccs1)Nc1nc(-c2ccc(F)cc2F)cs1	–	–	–	-7.5	–	–
COC(=O)CCN(C(=O)c1cc([N+](=O)[O-])cc([N+](=O)[O-])c1)c1ccccn1	–	–	–	–	–	–
Cc1ccc(NS(=O)(=O)c2ccc(Br)s2)cc1S(=O)(=O)N1CCOCC1	–	–	–	–	–	–
CCN(c1ccccc1)S(=O)(=O)c1ccc2c(c1)C(C)(C)C(=O)N2C	–	–	–	–	–	–
CCOC(=O)C1=C(COC(=O)c2ccccc2[N+](=O)[O-])NC(=O)NC1C (centres undefined)	–	–	–	–	–	–
CN(C)N1C(N)=C(C#N)C(c2ccccc2F)C2=C1CC(C)(C)CC2=O (centres undefined)	–	–	–	–	–	–
Fc1ccc(C2CCNCC2COc2ccc3c(c2)OCO3)cc1 (centres undefined)	–	–	–	–	–	-6.5
C=CCn1c(SCC(=O)Nc2sccc2C(N)=O)nc2ccc(Cl)cc2c1=O	–	–	–	–	–	–
COC(=O)CNc1nc(Cl)nc(Nc2ccc(C)cc2)n1	–	–	6.7	–	–	–
O=C(CSc1nc2ccc([N+](=O)[O-])cc2[nH]1)NC1CCCCCC1	–	–	–	–	14	–
CC(C)C(=O)Nc1ccc(NC(=O)CCc2ccccc2)cn1	–	–	9.1	–	–	–
Cc1ccc(S(=O)(=O)N2CCC(C(=O)OCc3c(C)noc3C)CC2)cc1C	–	–	–	–	–	–
